Calls of active or inactive are those of the source.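 The calls were made as follows: active = viability at or below 30% in both replicate assays; inconclusive = viability at or below 30% in just one of the two assays; inactive = the rest.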
Assay: HUVEC growth inhibition – cell-based, human, primary screen (AID 575);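 also: 100% = median of untreated cell wells with 0.1% DMSO on each plate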
Details: HUVEC proliferation, CellTiter-Glo luminescence, 72 h; at 10 µM; hits give low values
In short: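 Material: primary human umbilical vein endothelial cells / Schedule: 72 h exposure, 37 °C, 5% CO2, 30 min RT equilibration / Signal: ATP-based CellTiter-Glo luminescent read / Read-out basis: percent of median DMSO-control luminescence / Control set: 32 DMSO-only cell-control wells (high), 32 MePR drug-control wells (low) per plate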
In the case of `Cc1noc(C)c1COc1cccc(C(=O)Nc2ccc(C#N)cc2)c1`, the viability was 68% (inactive).
With `Cc1ccc(NCc2nnc(SCC(=O)N3CCCCC3)n2CC2CCCO2)c(C)c1` (stereo not given) the viability was 106% (inactive).
In the case of `COc1ccc(S(=O)(=O)N2CCOCC2)cc1C(=O)Nc1cc(C)on1`, the viability was 102% (inactive).
For `CC(NC(=O)c1ccco1)C(c1cccs1)N1CCN(c2ccc(F)cc2)CC1` (stereo not given), the viability was 67.9% (inactive).
For `CCN1C(=O)NC(c2cc(Br)ccc2OC)C(C(=O)OC)=C1C` (stereo not given), the viability was 104% (inactive).
With `COc1ccc(N2CCN(C(c3cccs3)c3nnnn3C3CCCC3)CC2)cc1` (stereo not given) the viability was 69.3% (inactive).
In the case of `c1ccc(-n2c(Sc3cnccn3)nnc2-c2cccs2)cc1`, the viability was 89.1% (inactive).
For `Nn1c(SCC(=O)Nc2ccc3c(c2)OCCO3)nnc1C(F)(F)F`, the viability was 88.3% (inactive).
In the case of `O=C(NC1=NCCS1)NC12CC3CC(CC(C3)C1)C2`, the viability was 98.4% (inactive).
With `CC1CCCCC1NC(=O)Cn1nnc(-c2ccc(Cl)cc2)n1` (stereo not given) the viability was 72.7% (inactive).
With `CCOC(=O)C(NC(=O)c1ccc(OC)cc1)(N1CCOCC1)C(F)(F)F` (stereo not given) the viability was 115% (inactive).
In the case of `CC(C)Cc1cc(C(=O)Nc2c(F)cc(F)cc2Br)no1`, the viability was 107% (inactive).
With `CCC(C)(C(=O)NC1CCCCC1)N(CC1CCCO1)C(=O)c1ccccn1` (stereo not given) the viability was 91.6% (inactive).
In the case of `COCCNC(=O)C(c1ccc(C)o1)N(Cc1ccc(OC)cc1)C(=O)Cn1nnc2ccccc21` (stereo not given), the viability was 102% (inactive).
For `CC(=O)c1c(C)[nH]c(C(=O)N2CCN(C(=O)c3ccco3)CC2)c1C`, the viability was 94.5% (inactive).
For `O=C(NC12CC3CC(CC(C3)C1)C2)c1cncc(O)c1`, the viability was 88.2% (inactive).
For `CCOC(=O)C1CCN(c2nc3ccccc3nc2C(C#N)C(=O)OCCOC)CC1` (stereo not given), the viability was 78.3% (inactive).
For `Cc1ccccc1-c1nc(CN2CCC(C(=O)NCCCN3CCOCC3)CC2)c(C)o1`, the viability was 74% (inactive).
For `COc1ccccc1NC(=O)C1=C(C)Nc2nnnn2C1c1ccccc1OC` (stereo not given), the viability was 113% (inactive).
With `O=C(C1CCCN(S(=O)(=O)c2cnc[nH]2)C1)N1CC(=O)N(CCc2ccccc2)C(=O)C1` (stereo not given) the viability was 105% (inactive).
For `Cc1c(Cl)cccc1N1C(=O)c2ccccc2C1=O`, the viability was 99.5% (inactive).
For `CCN(CC)CCCN(Cc1cc2cc(OC)ccc2[nH]c1=O)C(=O)Nc1ccccc1`, the viability was 65.8% (inactive).
With `O=C1CCCC2=C1C(c1ccsc1)CC(=O)N2c1ccccc1` (stereo not given) the viability was 113% (inactive).
With `Cc1ccc(NC(=O)CSc2nnc(NC(=O)CN3CCOCC3)s2)cc1` the viability was 98% (inactive).
With `COC(=O)c1ccccc1NS(=O)(=O)c1ccc(F)cc1` the viability was 104% (inactive).
In the case of `COc1cccc(NC(=O)N2CCN(c3cccc(C)c3C)CC2)c1`, the viability was 68.5% (inactive).
In the case of `CC(C)CN(C(=O)COC(=O)Cc1n[nH]c(=O)c2ccccc12)C1CCS(=O)(=O)C1` (stereo not given), the viability was 93.6% (inactive).
With `CC1CCCC(C(=O)OCc2ccccc2)N1` (stereo not given) the viability was 102% (inactive).
In the case of `COc1cccc(NC(=O)NC2(C(F)(F)F)Oc3ccccc3O2)c1`, the viability was 69.1% (inactive).
With `CCC(=O)N1CCc2cc(OC)c(OC)cc2C1COc1ccc(C(=O)OC)cc1` (stereo not given) the viability was 87.2% (inactive).
For `Cc1ccc(-c2cc(C(=O)N3CCCC3)no2)cc1`, the viability was 96% (inactive).
For `CCn1nc(C)c(NC(=O)c2cc(Br)ccc2Cl)c1C`, the viability was 88.5% (inactive).
For `Cc1cc2nc3c(nc2cc1C)C1(C(=O)O)CCC3(C)C1(C)C` (stereo not given), the viability was 99.9% (inactive).
For `COc1ccccc1CN1CC(C(=O)N2CCN(c3ccc(F)cc3)CC2)CC1=O` (stereo not given), the viability was 98% (inactive).
In the case of `CC(=O)N1CCC2(CC1)CC(=O)c1cc(OCC(=O)NCc3ccco3)ccc1O2`, the viability was 106% (inactive).
With `Cc1ccc(C(=O)CCC2CCCC2=O)cc1` (stereo not given) the viability was 111% (inactive).
With `Cc1nc(CNS(=O)(=O)c2ccc3c(c2)OCCO3)cs1` the viability was 105% (inactive).
With `CCOCCCNC(=O)C1CCN(C(=O)Nc2ccc(Cl)cc2)CC1` the viability was 94.7% (inactive).
With `CCc1nc2c(cnn2-c2ccc(Cl)cc2)c(=O)n1-c1ccc2c(c1)OCCO2` the viability was 83.3% (inactive).
In the case of `CCOc1ccc(C2CC(=O)NC3=C2C(=O)CCC3)cc1Cl` (stereo not given), the viability was 88.4% (inactive).

Source: PubChem BioAssay
